target: T1, Adenosine receptor A2b (Homo sapiens) (UniProt P29275); test: Agonist activity human adenosine A2B receptor expressed in CHO cells assessed as stimulation of adenylate cyclase relative to NECA; type: functional, cell-based
T1 sequence (whole entry): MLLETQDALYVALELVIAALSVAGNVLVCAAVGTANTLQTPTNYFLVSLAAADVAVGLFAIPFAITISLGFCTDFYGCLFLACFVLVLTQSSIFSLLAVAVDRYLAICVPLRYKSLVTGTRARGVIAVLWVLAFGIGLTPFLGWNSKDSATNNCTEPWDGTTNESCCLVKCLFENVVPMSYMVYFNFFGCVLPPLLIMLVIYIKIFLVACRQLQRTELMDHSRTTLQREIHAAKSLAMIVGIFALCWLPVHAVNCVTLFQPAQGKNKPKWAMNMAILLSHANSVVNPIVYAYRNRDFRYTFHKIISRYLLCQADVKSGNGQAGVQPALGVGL
Procedure, shortened: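 Stably transfected CHO cells; cAMP accumulation by enzyme immunoassay kit. Relative potency computed as pEC50(compound) minus pEC50(NECA) determined in the same publication.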

Compound | Activity
Nc1nc(OCCc2ccccc2)nc2c1ncn2[C@@H]1O[C@H](CO)[C@@H](O)[C@H]1O | -1.4
CC(C)Nc1nc(C#C[C@@H](O)c2ccccc2)nc2c1ncn2[C@@H]1O[C@H](CO)[C@@H](O)[C@H]1O | 0.398
CCNC(=O)[C@H]1O[C@@H](n2cnc3c(NNC(=O)c4ccc[nH]4)nc(Cl)nc32)[C@H](O)[C@@H]1O | -0.351
CCNC(=O)[C@H]1O[C@@H](n2cnc3c(Nc4ccc(OCC(=O)NCc5ccc(OC)cc5)cc4)ncnc32)[C@H](O)[C@@H]1O | -0.19
Nc1nc(OCCc2c[nH]c3cc(Br)ccc23)nc2c1ncn2[C@@H]1O[C@H](CO)[C@@H](O)[C@H]1O | 0.0389
CCNC(=O)[C@H]1O[C@@H](n2cnc3c(Nc4ccc(OCC(=O)NC5CCCCC5)cc4)ncnc32)[C@H](O)[C@@H]1O | -0.308
CCNC(=O)[C@H]1O[C@@H](n2cnc3c(Nc4ccc(OCC(=O)Nc5ccc(F)cc5)cc4)ncnc32)[C@H](O)[C@@H]1O | 1.01
CCCCC#Cc1nc(NC)c2ncn([C@@H]3O[C@H](CO)[C@@H](O)[C@H]3O)c2n1 | -1.62
Nc1nc(OCCc2c[nH]c3ccc(I)cc23)nc2c1ncn2[C@@H]1O[C@H](CO)[C@@H](O)[C@H]1O | -1.13
CCNC(=O)[C@H]1O[C@@H](n2cnc3c(Nc4ccc(OCC(=O)Nc5ccc(OC)c(OC)c5)cc4)ncnc32)[C@H](O)[C@@H]1O | 0.533
CCNC[C@H]1O[C@@H](n2cnc3c(NC(=N)N)ncnc32)[C@H](O)[C@@H]1O | 0.41
Nc1nc(OCCc2cccs2)nc2c1ncn2[C@@H]1O[C@H](CO)[C@@H](O)[C@H]1O | -1.1
CCNC(=O)[C@H]1O[C@@H](n2cnc3c(Nc4ccc(OCC(=O)Nc5ccc6c(c5)OCO6)cc4)ncnc32)[C@H](O)[C@@H]1O | 0.64
CCNC(=O)[C@H]1O[C@@H](n2cnc3c(Nc4ccc(OCC(=O)Nc5ccc(OC)cc5)cc4)ncnc32)[C@H](O)[C@@H]1O | 0.68
Nc1ncnc2c1ncn2[C@@H]1O[C@H](C(=O)NC2CC2)[C@@H](O)[C@H]1O | -0.233
CNc1nc(C#C[C@@H](O)c2ccccc2)nc2c1ncn2[C@@H]1O[C@H](CO)[C@@H](O)[C@H]1O | -0.035
Nc1nc(OCCc2c[nH]c3cc(Cl)ccc23)nc2c1ncn2[C@@H]1O[C@H](CO)[C@@H](O)[C@H]1O | -0.188
CCNC(=O)[C@H]1O[C@@H](n2cnc3c(N)nc(C#C[C@@H](O)c4ccccc4)nc32)[C@H](O)[C@@H]1O | 1.04
CCNC(=O)[C@H]1O[C@@H](n2cnc3c(Nc4ccc(OCC(=O)Nc5ccc(Br)cc5)cc4)ncnc32)[C@H](O)[C@@H]1O | 1.17
CCNC(=O)[C@H]1O[C@@H](n2cnc3c(NNC(=O)c4ccco4)nc(Cl)nc32)[C@H](O)[C@@H]1O | -0.118
CCNc1nc(OCCc2c[nH]c3ccccc23)nc2c1ncn2[C@@H]1O[C@H](CO)[C@@H](O)[C@H]1O | -1.37
CNc1nc(C#CCCCc2ccccc2)nc2c1ncn2[C@@H]1O[C@H](CO)[C@@H](O)[C@H]1O | -1.62
Nc1nc(OCCc2c[nH]c3ccc(Cl)cc23)nc2c1ncn2[C@@H]1O[C@H](CO)[C@@H](O)[C@H]1O | -1.19
CCNC(=O)[C@H]1O[C@@H](n2cnc3c(Nc4ccc(OCC(=O)Nc5ccc(Cl)cc5)cc4)ncnc32)[C@H](O)[C@@H]1O | 1.1
Nc1nc(OCCc2cccc3ccccc23)nc2c1ncn2[C@@H]1O[C@H](CO)[C@@H](O)[C@H]1O | -1.01
Nc1nc(OCCc2c[nH]c3ccc(Br)cc23)nc2c1ncn2[C@@H]1O[C@H](CO)[C@@H](O)[C@H]1O | -0.416
CCNC(=O)[C@H]1O[C@@H](n2cnc3c(Nc4ccc(OCC(=O)Nc5ccc(OC)cc5)cc4)nc(Cl)nc32)[C@H](O)[C@@H]1O | -0.366

Compound | Activity
Nc1nc(OCCc2c[nH]c3ccc(O)cc23)nc2c1ncn2[C@@H]1O[C@H](CO)[C@@H](O)[C@H]1O | -0.806
Nc1nc(Cl)nc2c1ncn2[C@@H]1O[C@H](CO)[C@@H](O)[C@H]1O | -0.889
CCNC(=O)[C@H]1O[C@@H](n2cnc3c(Nc4ccc(OCC(=O)Nc5cc(OC)cc(OC)c5)cc4)ncnc32)[C@H](O)[C@@H]1O | 0.461
CCCCC#Cc1nc(NCC)c2ncn([C@@H]3O[C@H](CO)[C@@H](O)[C@H]3O)c2n1 | -1.62
Nc1nc(C#C[C@@H](O)c2ccccc2)nc2c1ncn2[C@@H]1O[C@H](CO)[C@@H](O)[C@H]1O | 0.416
Nc1nc(C#C[C@H](O)c2ccccc2)nc2c1ncn2[C@@H]1O[C@H](CO)[C@@H](O)[C@H]1O | -0.412
CCNC(=O)[C@H]1O[C@@H](n2cnc3c(N)ncnc32)[C@H](O)[C@@H]1O | 0
CCNC(=O)[C@H]1O[C@@H](n2cnc3c(Nc4ccc(OCC(=O)NCc5ccccc5)cc4)ncnc32)[C@H](O)[C@@H]1O | 0.014
CC(C)(C)OC(=O)C1CCCN1C[C@@H](O)[C@H](Cc1ccccc1)NC(=O)[C@H](CC(N)=O)NC(=O)OCc1ccccc1 (some centres undefined) | -0.405
CCNC(=O)[C@H]1O[C@@H](n2cnc3c(NNC(=O)Cc4cccs4)nc(Cl)nc32)[C@H](O)[C@@H]1O | -0.576
CCNC(=O)[C@H]1O[C@@H](n2cnc3c(Nc4ccc(OCC(=O)Nc5ccccc5)cc4)ncnc32)[C@H](O)[C@@H]1O | 1.33
CCNC(=O)[C@H]1O[C@@H](n2cnc3c(NNC(=O)c4ccco4)ncnc32)[C@H](O)[C@@H]1O | 0.29
CCNC(=O)[C@H]1O[C@@H](n2cnc3c(Nc4ccc(OCC(=O)NC5CCCCC5)cc4)nc(Cl)nc32)[C@H](O)[C@@H]1O | -0.29
CCNC(=O)[C@H]1O[C@@H](n2cnc3c(N)nc(C#C[C@H](O)c4ccccc4)nc32)[C@H](O)[C@@H]1O | 0
CCNc1nc(C#C[C@H](O)c2ccccc2)nc2c1ncn2[C@@H]1O[C@H](CO)[C@@H](O)[C@H]1O | -0.579
Nc1nc(OCCc2cc[nH]c2)nc2c1ncn2[C@@H]1O[C@H](CO)[C@@H](O)[C@H]1O | -1.27
CCNC(=O)[C@H]1O[C@@H](n2cnc3c(NC)ncnc32)[C@H](O)[C@@H]1O | -0.787
CCNC(=O)[C@H]1O[C@@H](n2cnc3c(NNC(=O)c4ccc(C)o4)ncnc32)[C@H](O)[C@@H]1O | -0.152
CCNC(=O)[C@H]1O[C@@H](n2cnc3c(NNC(=O)c4ccc(C)s4)ncnc32)[C@H](O)[C@@H]1O | -0.232
CNc1nc(C#C[C@H](O)c2ccccc2)nc2c1ncn2[C@@H]1O[C@H](CO)[C@@H](O)[C@H]1O | -1.62
OC[C@H]1O[C@@H](n2cnc3c(Nc4ccccc4)ncnc32)[C@H](O)[C@@H]1O | -1.31
CCNC(=O)[C@H]1O[C@@H](n2cnc3c(NNC(=O)c4ccc(C)[nH]4)nc(Cl)nc32)[C@H](O)[C@@H]1O | -0.039
CC(C)Nc1nc(C#C[C@H](O)c2ccccc2)nc2c1ncn2[C@@H]1O[C@H](CO)[C@@H](O)[C@H]1O | -0.569
CCNC(=O)[C@H]1O[C@@H](n2cnc3c(Nc4ccc(OCC(=O)NCc5ccccc5)cc4)nc(Cl)nc32)[C@H](O)[C@@H]1O | -0.053
OC[C@H]1O[C@@H](n2cnc3c(NCc4ccccc4)ncnc32)[C@H](O)[C@@H]1O | -1.49
CCNC(=O)[C@H]1O[C@@H](n2cnc3c(Nc4ccc(OCC(=O)Nc5ccc(I)cc5)cc4)ncnc32)[C@H](O)[C@@H]1O | 0.71
CCNC(=O)[C@H]1O[C@@H](n2cnc3c(NNC(=O)c4ccc(Br)o4)ncnc32)[C@H](O)[C@@H]1O | -0.363
